This passage reports Activity results from ChEMBL document CHEMBL1921792, “Synthesis and anticonvulsant activity of trans- and cis-2-(2,6-dimethylphenoxy)-N-(2- or 4-hydroxycyclohexyl)acetamides and their amine analogs” (Bioorg Med Chem, 2011).

Data set [1] has as its system Mus musculus. As to the kind of experiment: Anticonvulsant activity in mouse assessed as protection against maximal electric shock-induced seizures at 100 mg/kg, ip after 4 hrs. In kind it is functional, organism-based. Set-up: dose 100 mg/kg. In a few lines: (§1)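 Phase I maximal electroshock screen in mice. Compound given ip as a suspension in 0.5% methylcellulose at 30, 100 or 300 mg/kg, tested at 30 min and 4 h. Small groups (1–8); result is number protected/number tested.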

The subject of data set [2] is Mus musculus. In words: Anticonvulsant activity against subcutaneous pentylenetetrazole-induced seizures in mouse at 100 mg/kg, ip after 4 hrs. In kind it is functional, organism-based. Set-up: dose 100 mg/kg. In outline:
(§2)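 Phase I screen in mice. Compound given ip as a suspension in 0.5% methylcellulose, read at 30 min and 4 h. Pentylenetetrazole 85 mg/kg in 0.9% NaCl was injected sc into the posterior midline and animals watched ≥30 min. Protection meant no clonic spasm lasting ≥5 s. Groups of 1–8 animals; result is protected/tested.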

The test system of data set [3] is Rattus norvegicus. As to the kind of experiment: Neurotoxicity in rat assessed as neurological deficit at 30 mg/kg, po after 0.5 hrs […]. In kind it is toxicity, organism-based. Set-up: dose 30 mg/kg, route oral. As to conditions: in vivo. In a few lines: (§3)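 Rats given the compound, suspended in 0.5% methylcellulose, by the stated route and dose. Neurological deficit was recorded at the listed times as ataxia and loss of placing response and muscle tone. Reported as number of rats showing toxicity/number tested.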

Data set [4] concerns Mus musculus. In words: Anticonvulsant activity against subcutaneous pentylenetetrazole-induced seizures in mouse at 100 mg/kg, ip after 0.5 hrs. In kind it is functional, organism-based. Set-up: dose 100 mg/kg. In a few lines:
as §2

For data set [5], the system named is Mus musculus. In words: Anticonvulsant activity against subcutaneous pentylenetetrazole-induced seizures in mouse at 300 mg/kg, ip after 0.5 hrs. Type of data set: functional, organism-based. Set-up: dose 300 mg/kg. In outline:
as §2

In data set [6] the test system is Mus musculus. As to the kind of experiment: Neurotoxicity in mouse assessed as inability to maintain equilibrium on rotarod at 30 mg/kg, ip after 0.5 hrs by rotarod test. Type of data set: toxicity, organism-based. Further details: dose 30 mg/kg, route intraperitoneal. As to conditions: in vivo. In a few lines:
(§4)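 Drug given ip to mice as a suspension in 0.5% methylcellulose. At the stated time after dosing, each mouse was placed on a 1 inch knurled rod turning at 6 rpm. Neurotoxicity = inability to stay balanced at least 1 min in each of three trials. Scored as animals toxic/animals tested in small groups.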

The test system of data set [7] is Rattus norvegicus. As to the kind of experiment: Anticonvulsant activity in rat assessed as protection against maximal electric shock-induced seizures at 30 mg/kg, po after 0.25 hrs. In kind it is functional, organism-based. Further details: dose 30 mg/kg. In outline:
(§5)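 MES test in rats dosed orally at 30 mg/kg as a suspension in 0.5% methylcellulose, read at 0.25–4 h. Four rats per time point; result is protected/tested.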

Data set [8] relates to Mus musculus. In words: Anticonvulsant activity against subcutaneous pentylenetetrazole-induced seizures in mouse at 30 mg/kg, ip after 0.5 hrs. In kind it is functional, organism-based. Further details: dose 30 mg/kg. In outline:
as §2

The test system of data set [9] is Rattus norvegicus. As to the kind of experiment: Neurotoxicity in rat assessed as neurological deficit at 30 mg/kg, po after 4 hrs by rotarod test. In kind it is toxicity, organism-based. The following applies: in vivo. Further details: dose 30 mg/kg, route oral. In outline: as §3
Data set [10] deals with Rattus norvegicus. As to the kind of experiment: Neurotoxicity in rat assessed as neurological deficit at 30 mg/kg, po after 2 hrs […]. As to conditions: in vivo. In kind it is toxicity, organism-based. Further details: dose 30 mg/kg, route oral. In a few lines: as §3
Data set [11] has as its system Mus musculus. In words: Anticonvulsant activity in mouse assessed as protection against maximal electric shock-induced seizures at 30 mg/kg, ip after 0.5 hrs. In kind it is functional, organism-based. Set-up: dose 30 mg/kg. In a few lines:
as §1

Data set [12] relates to Mus musculus. In words: Neurotoxicity in mouse assessed as inability to maintain equilibrium on rotarod at 300 mg/kg, ip after 4 hrs by rotarod test. As to conditions: in vivo. Further details: dose 300 mg/kg, route intraperitoneal. In kind it is toxicity, organism-based. In outline:
as §4

Data set [13] has as its system Mus musculus. As to the kind of experiment: Anticonvulsant activity in mouse assessed as protection against maximal electric shock-induced seizures at 30 mg/kg, ip after 4 hrs. Set-up: dose 30 mg/kg. Type of data set: functional, organism-based. In a few lines:
as §1

In data set [14] the test system is Mus musculus. In words: Anticonvulsant activity in mouse assessed as protection against maximal electric shock-induced seizures at 300 mg/kg, ip after 4 hrs. Further details: dose 300 mg/kg. In kind it is functional, organism-based. In outline:
as §1

For data set [15], the system named is Mus musculus. As to the kind of experiment: Neurotoxicity in mouse assessed as inability to maintain equilibrium on rotarod at 30 mg/kg, ip after 4 hrs by rotarod test. In kind it is toxicity, organism-based. The following applies: in vivo. Further details: dose 30 mg/kg, route intraperitoneal. In a few lines: as §4
For data set [16], the system named is Mus musculus. As to the kind of experiment: Anticonvulsant activity against subcutaneous pentylenetetrazole-induced seizures in mouse at 300 mg/kg, ip after 4 hrs. In kind it is functional, organism-based. Further details: dose 300 mg/kg. In a few lines:
as §2

For data set [17], the system named is Rattus norvegicus. In words: Neurotoxicity in rat assessed as neurological deficit at 30 mg/kg, po after 1 hr […]. Type of data set: toxicity, organism-based. Set-up: dose 30 mg/kg, route oral. The following applies: in vivo. In a few lines: as §3
Data set [18] has as its system Mus musculus. In words: Anticonvulsant activity in mouse assessed as protection against maximal electric shock-induced seizures at 300 mg/kg, ip after 0.5 hrs. Further details: dose 300 mg/kg. Type of data set: functional, organism-based. In a few lines:
as §1

Data set [19] deals with Mus musculus. In words: Anticonvulsant activity against subcutaneous pentylenetetrazole-induced seizures in mouse at 30 mg/kg, ip after 4 hrs. Type of data set: functional, organism-based. Set-up: dose 30 mg/kg. In outline:
as §2

The test system of data set [20] is Mus musculus. As to the kind of experiment: Anticonvulsant activity in mouse assessed as protection against maximal electric shock-induced seizures at 100 mg/kg, ip after 0.5 hrs. In kind it is functional, organism-based. Set-up: dose 100 mg/kg. In a few lines: as §1
In data set [21] the test system is Rattus norvegicus. As to the kind of experiment: Neurotoxicity in rat assessed as neurological deficit at 30 mg/kg, po after 0.25 hrs […]. Type of data set: toxicity, organism-based. Set-up: dose 30 mg/kg, route oral. The following applies: in vivo. In a few lines: as §3
Data set [22] concerns Mus musculus. As to the kind of experiment: Neurotoxicity in mouse assessed as inability to maintain equilibrium on rotarod at 100 mg/kg, ip after 4 hrs by rotarod test. In kind it is toxicity, organism-based. Further details: dose 100 mg/kg, route intraperitoneal. The following applies: in vivo. In a few lines: as §4
Data set [23] has as its system Mus musculus. In words: Neurotoxicity in mouse assessed as inability to maintain equilibrium on rotarod at 300 mg/kg, ip after 0.5 hrs by rotarod test. The following applies: in vivo. Further details: dose 300 mg/kg, route intraperitoneal. Type of data set: toxicity, organism-based. In a few lines:
as §4

The test system of data set [24] is Rattus norvegicus. As to the kind of experiment: Anticonvulsant activity in rat assessed as protection against maximal electric shock-induced seizures at 30 mg/kg, po after 0.5 hrs. Set-up: dose 30 mg/kg. In kind it is functional, organism-based. In a few lines:
as §5

Calls of active or inactive are those of the source. No cut-off for these calls is given here.

`Cc1cccc(C)c1OCC(=O)N[C@@H]1CCCC[C@H]1O.O=C(O)C(O)C(O)C(=O)O`: the result in the data set with Mus musculus [1], in the data set with Mus musculus [2], in the data set with Mus musculus [4], with Mus musculus [5], in the data set on Rattus norvegicus [7] and in the data set with Mus musculus [8] was inactive. Also, the outcome with Mus musculus [11], in the data set with Mus musculus [13], with Mus musculus [14], with Mus musculus [16], in the data set with Mus musculus [19] and in the data set with Mus musculus [20] was inactive. Moreover, the Activity result in the data set with Rattus norvegicus [3], in the data set on Mus musculus [6], with Rattus norvegicus [9], in the data set with Rattus norvegicus [10], in the data set with Mus musculus [12] and with Mus musculus [15] was “Non-toxic” each time. The Activity result in the data set on Rattus norvegicus [17], in the data set with Rattus norvegicus [21] and in the data set on Mus musculus [22] was “Non-toxic” throughout. Further, in the data set on Mus musculus [18], the outcome was Active.
As to `Cc1cccc(C)c1OCC(=O)NC1CCC(O)CC1.Cl` (racemic), the outcome in the data set on Mus musculus [1], with Mus musculus [2], in the data set with Mus musculus [4], in the data set on Mus musculus [8], in the data set on Mus musculus [11] and with Mus musculus [13] was inactive. In addition, the outcome in the data set with Mus musculus [14], in the data set on Mus musculus [16] and in the data set on Mus musculus [19] was inactive. In addition, the Activity result in the data set with Rattus norvegicus [3] is “Non-toxic”; in the data set on Mus musculus [6] it was “Non-toxic”; with Rattus norvegicus [9], “Non-toxic”; with Mus musculus [23] it was “Toxic”; in the data set on Rattus norvegicus [10], “Non-toxic”; in the data set on Mus musculus [12] it was “Non-toxic”. The Activity result in the data set with Mus musculus [15], in the data set on Rattus norvegicus [17], in the data set on Rattus norvegicus [21] and in the data set with Mus musculus [22] was “Non-toxic” throughout. The outcome in the data set on Mus musculus [5], in the data set with Rattus norvegicus [7], in the data set on Rattus norvegicus [24], with Mus musculus [18] and in the data set on Mus musculus [20] was Active.
